In ChEMBL document CHEMBL4266032, “Methylated Polycyclic Polyprenylated Acylphloroglucinol Derivatives from Hypericum ascyron” (2018):

system: SK-N-SH; experiment: Neuroprotective activity against glutamate-induced toxicity in human SK-N-SH cells assessed as cell viability at 10 uM pretreated for 4 hrs followed by glutamate challenge measured after 4 hrs by MTT assay (reference value: 67.7 +/- 1.1%); format: functional; details: read-out: Activity

SMILES | viability at 10 µM
Oc1ccc(/C=C/c2cc(O)cc(O)c2)cc1 [RESVERATROL] | 82.5%
CC(C)=CCC[C@]1(C)[C@@H](CC=C(C)C)C[C@]2(C)C(=O)C3=C(O[C@H](C(C)(C)O)[C@@H]3O)[C@@]1(C(=O)c1ccccc1)C2=O | 72.2%
CC(C)=CCC[C@]1(C)[C@@H](CC=C(C)C)C[C@@]2(C)C(=O)[C@]1(C(=O)c1ccccc1)C(=O)C1=C2O[C@@H](C(C)(C)O)C1 | 82.9%
CC(C)=CCC[C@]1(C)[C@@H](CC=C(C)C)C[C@]2(C)C(=O)C3=C(O[C@H](C(C)(C)O)[C@H]3O)[C@@]1(C(=O)c1ccccc1)C2=O | 78.2%
CC(C)=CCC[C@]1(C)[C@@H](CC=C(C)C)C[C@]2(C)C(=O)C3=C(O[C@@H](C(C)(C)O)C3)[C@@]1(C(=O)c1ccccc1)C2=O | 71.8%

system: HepG2; experiment: Hepatoprotective activity in human HepG2 cells assessed as inhibition of paracetamol-induced reduction in cell viability at 10 uM pretreated for 1 hr followed by paracetamol addition after 24 hrs by MTT assay relative to control; format: functional; details: not given
Procedure, shortened: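 HepG2 cells injured with paracetamol; test agents at 10 μM; viability read by MTT and given as % of normal, with protection expressed as % inhibition relative to the paracetamol-only control. Bicyclol at 10 μM served as positive control. Means ± SD, n = 3 (n = 6 for normal and control groups).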

SMILES | inhibition at 10 µM
CC(C)=CC[C@H]1C[C@]2(C)C(=O)C(C(=O)c3ccccc3)=C3O[C@H](C(C)(C)O)CC[C@@]1(C)[C@]3(CC=C(C)C)C2=O | 42.9%
CC(C)=CCC[C@]1(C)[C@@H](CC=C(C)C)C[C@]2(C)C(=O)C3=C(O[C@@H](C(C)(C)O)[C@H]3O)[C@@]1(C(=O)c1ccccc1)C2=O | 71.4%
COC(=O)c1cc(OC)c2c(c1-c1c(CO)cc(OC)c3c1OCO3)OCO2 [BICYCLOL] | 52.6%
CC(C)=CCC[C@]1(C)[C@@H](CC=C(C)C)C[C@@]2(C)C(=O)[C@]1(C(=O)c1ccccc1)C(=O)C1=C2O[C@H](C(C)(C)O)[C@@H]1O | 30.8%
CC(C)=CCC[C@]1(C)[C@@H](CC=C(C)C)C[C@]2(C)C(=O)C3=C(O[C@H](C(C)(C)O)[C@H]3O)[C@@]1(C(=O)c1ccccc1)C2=O | 68.1%
CC(C)=CCC1=C2O[C@H](C(C)(C)O)CC[C@]3(C)[C@@H](CC=C(C)C)C[C@](C)(C1=O)C(=O)[C@]23C(=O)c1ccccc1 | 37.2%
